Measured values taken from ChEMBL document CHEMBL1156597, “Structure-activity relationship of kahalalide F synthetic analogues” (J Med Chem, 2008).

Legend:
[1] = Cytotoxicity against human IGROV-ET cells after 48 hrs by SRB assay; type: functional; conditions: for CC50: read-out: LC50 (the source's name)
In short: (§1)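 Cells grown in RPMI 1640 with 10% FBS and penicillin/streptomycin at 37 °C and 5% CO₂, trypsinized, then seeded at 5 × 10³/well. After 18 h drug-free attachment, samples in DMSO/EtOH/PBS (0.5:0.5:99) were added for 48 h continuous exposure. Cells were fixed with cold TCA (1 h, 4 °C) and stained with SRB (10 min). Tris-solubilized stain read at 490 nm. Triplicate wells, mean ± SD; GI₅₀ derived.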

[2] = test system: K562; experiment: Cytotoxicity against human K562 cells after 48 hrs by SRB assay; type: functional; conditions: K562, 48 h; for CC50: read-out: LC50 (the source's name); in short: as §1
[3] = test system: HeLa; experiment: Cytotoxicity against human HeLa cells after 48 hrs by SRB assay; type: functional; conditions: for CC50: read-out: LC50 (the source's name); in short: as §1
[4] = test system: DU-145; experiment: Cytotoxicity against human DU145 cells after 48 hrs by SRB assay; type: functional, cell-based; conditions: Homo sapiens, DU-145, 48 h; for CC50: read-out: LC50 (the source's name); in short: as §1
[5] = test system: SK-MEL-28; experiment: Cytotoxicity against human SK-MEL-28 cells after 48 hrs by SRB assay; type: functional, cell-based; conditions: Homo sapiens, SK-MEL-28, 48 h; for CC50: read-out: LC50 (the source's name); in short: as §1
[6] = Cytotoxicity against human HeLa-APL cells after 48 hrs by SRB assay; type: functional; in short: as §1
[7] = test system: LoVo; experiment: Cytotoxicity against human LoVo cells after 48 hrs by SRB assay; type: functional; conditions: for CC50: read-out: LC50 (the source's name)
[8] = test system: PANC-1; experiment: Cytotoxicity against human PANC1 cells after 48 hrs by SRB assay; type: functional; conditions: PANC-1, 48 h; for CC50: read-out: LC50 (the source's name); in short: as §1
[9] = test system: HT-29; experiment: Cytotoxicity against human HT29 cells after 48 hrs by SRB assay; type: functional, cell-based; conditions: Homo sapiens, HT-29, 48 h; for CC50: read-out: LC50 (the source's name); in short: as §1
[10] = test system: A549; experiment: Cytotoxicity against human A549 cells after 48 hrs by SRB assay; type: functional, cell-based; conditions: Homo sapiens, A549, 48 h; in short: as §1
[11] = test system: LoVo; experiment: Cytotoxicity against human doxorubicin resistant LoVo cells after 48 hrs by SRB assay; type: functional; conditions: for CC50: read-out: LC50 (the source's name); in short: as §1
[12] = test system: SK-BR-3; experiment: Cytotoxicity against human SKBR3 cells after 48 hrs by SRB assay; type: functional; conditions: SK-BR-3, 48 h; for CC50: read-out: LC50 (the source's name); in short: as §1
[13] = Cytotoxicity against human IGROV cells after 48 hrs by SRB assay; type: functional; conditions: for CC50: read-out: LC50 (the source's name); in short: as §1

Row | Structure (SMILES) | GI50 [1] [nM] | GI50 ([1]; read-out: GI50) [nM] | CC50 [1] [nM] | CC50 [2] [nM] | CC50 [3] [nM] | GI50 [4] [nM] | GI50 ([4]; read-out: GI50) [nM] | CC50 [4] [nM] | GI50 ([5]; read-out: GI50) [nM] | CC50 [5] [nM] | LC50 (concentration giving 50% net cell kill) [6] [nM] | GI50 [7] [nM] | TGI [7] [nM] | CC50 [7] [nM] | CC50 [8] [nM] | GI50 [9] [nM] | TGI [9] [nM] | CC50 [9] [nM] | LC50 [10] [nM] | GI50 ([10]; read-out: GI50) [nM] | further results
1 | C/C=C1\NC(=O)[C@H](Cc2ccccc2)NC(=O)[C@@H](C(C)C)NC(=O)[C@@H]([C@H](C)CC)NC(=O)[C@H](NC(=O)[C@H](NC(=O)[C@H](CCCN)NC(=O)[C@H]2CCCN2C(=O)[C@H](NC(=O)[C@@H](NC(=O)[C@H](CCC(N)=O)NC(=O)[C@H](NC(=O)CCCC(C)C)C(C)C)C(C)C)C(C)C)[C@H](C)CC)[C@H](C)OC(=O)[C@H](C(C)C)NC1=O | 575 | 477 | 561 | 1900 | 946 | 913 | 913 | 913 | 1170 | 1170 | 955 | 258 | 325 | 357 | 1740 | 448 | 455 | 436 | 1140 | 1140 | GI50 [2]: 1900 nM; TGI [2]: 1900 nM; TGI [5]: 1170 nM; GI50 [8]: 1740 nM; TGI [8]: 1740 nM; TGI [10]: 1140 nM; CC50 [11]: 348 nM; TGI [12]: 173 nM; GI50 ([12]; read-out: GI50): 151 nM; CC50 [12]: 300 nM; GI50 [13]: 406 nM; GI50 ([13]; read-out: GI50): 357 nM; CC50 [13]: 456 nM
2 | C/C=C1\NC(=O)[C@H](Cc2ccccc2)NC(=O)[C@@H](C(C)C)NC(=O)[C@@H]([C@H](C)CC)NC(=O)[C@H](NC(=O)[C@H](NC(=O)[C@H](CCCNC(=O)CCC2CCCCC2)NC(=O)[C@H]2CCCN2C(=O)[C@H](NC(=O)[C@@H](NC(=O)[C@@H](NC(=O)[C@H](NC(=O)CCCC(C)C)C(C)C)[C@@H](C)O)C(C)C)C(C)C)[C@H](C)CC)[C@H](C)OC(=O)[C@H](C(C)C)NC1=O | 158 | 103 | 547 | 17.7 | 799 | 176 | 76.6 | 853 | 94.3 | 327 | 893 | 39.2 | 63.4 | 201 | 163 | 66.6 | 85 | 130 | 365 | 109 | GI50 [3]: 83.6 nM; TGI [3]: 175 nM; GI50 [5]: 150 nM; GI50 [6]: 166 nM; TGI [6]: 264 nM; GI50 [10]: 196 nM; GI50 [11]: 93.5 nM; TGI [11]: 93.7 nM; CC50 [11]: 93.8 nM; GI50 [12]: 39 nM; GI50 ([12]; read-out: GI50): 36.2 nM; CC50 [12]: 94.7 nM; GI50 [13]: 89.8 nM; GI50 ([13]; read-out: GI50): 48.1 nM; CC50 [13]: 459 nM
3 | C/C=C1\NC(=O)[C@H](Cc2ccccc2)NC(=O)[C@@H](C(C)C)NC(=O)[C@@H]([C@H](C)CC)NC(=O)[C@H](NC(=O)[C@H](NC(=O)[C@H](CCCNC(=O)/C=C/CCC)NC(=O)[C@H]2CCCN2C(=O)[C@H](NC(=O)[C@@H](NC(=O)[C@@H](NC(=O)[C@H](NC(=O)CCCC(C)C)C(C)C)[C@@H](C)O)C(C)C)C(C)C)[C@H](C)CC)[C@H](C)OC(=O)[C@H](C(C)C)NC1=O | 250 | 205 | 517 | 1820 | 908 | 876 | 661 | 876 | 814 | 1120 | 802 | 75.6 | 82.4 | 90.6 | 1670 | 126 | 103 | 268 | 1090 | 619 | GI50 [2]: 1240 nM; TGI [2]: 1820 nM; GI50 [3]: 407 nM; TGI [3]: 670 nM; TGI [5]: 1120 nM; GI50 [6]: 503 nM; TGI [6]: 514 nM; GI50 [8]: 1670 nM; TGI [8]: 1670 nM; TGI [10]: 1090 nM; GI50 [11]: 140 nM; TGI [11]: 116 nM; CC50 [11]: 96.9 nM; GI50 [12]: 67.8 nM; GI50 ([12]; read-out: GI50): 55.7 nM; CC50 [12]: 102 nM; GI50 [13]: 221 nM; GI50 ([13]; read-out: GI50): 179 nM; CC50 [13]: 467 nM
4 | C/C=C1\NC(=O)[C@H](Cc2ccccc2)NC(=O)[C@@H](C(C)C)NC(=O)[C@@H]([C@H](C)CC)NC(=O)[C@H](NC(=O)[C@H](NC(=O)[C@H](CCCNC(=O)C[C@](OC)(c2ccccc2)C(F)(F)F)NC(=O)[C@H]2CCCN2C(=O)[C@H](NC(=O)[C@@H](NC(=O)[C@@H](NC(=O)[C@H](NC(=O)CCCC(C)C)C(C)C)[C@@H](C)O)C(C)C)C(C)C)[C@H](C)CC)[C@H](C)OC(=O)[C@H](C(C)C)NC1=O | 397 | 344 | 479 | 1690 | 842 | 812 | 886 | 812 | 1040 | 1040 | 850 | 92.7 | 91.4 | 90.9 | 1550 | 148 | 147 | 311 | 1010 | 1010 | GI50 [2]: 1110 nM; TGI [2]: 1690 nM; GI50 [3]: 537 nM; TGI [3]: 842 nM; TGI [5]: 1040 nM; GI50 [6]: 554 nM; TGI [6]: 615 nM; GI50 [8]: 1550 nM; TGI [8]: 1550 nM; TGI [10]: 1010 nM; CC50 [11]: 119 nM; GI50 [12]: 95.8 nM; GI50 ([12]; read-out: GI50): 91.8 nM; CC50 [12]: 158 nM; GI50 [13]: 313 nM; GI50 ([13]; read-out: GI50): 245 nM; CC50 [13]: 442 nM
